Measurements as given in ChEMBL document CHEMBL3621102, “Structure-activity study of quinazoline derivatives leading to the discovery of potent EGFR-T790M inhibitors” (Eur J Med Chem, 2015).
pIC50: −log10 of the molar value. Active and inactive are the calls of the source. No cut-off for these calls is given here.

What was measured:
NCI-H1975 [1] = assay: Antiproliferative activity against human NCI-H1975 cells assessed as growth inhibition; assay type: functional
Procedure, shortened: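 NCI-H1975 cells were grown in RPMI with 1 mM sodium pyruvate, 10% FBS and 1% penicillin-streptomycin, under humidified 5% CO₂ at 37 °C. Growth inhibition was read as GI₅₀.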

Mus musculus [2] = assay: Toxicity in NCI-H1975 xenografted BALB/c mouse at 10 mg/kg po, qd for 7 days measured after drug cessation; assay type: organism-based; conditions: in vivo, 168 h
Procedure, shortened: (§1)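 Athymic mice bearing subcutaneous right-flank xenografts (2 × 10⁶ cells, dosed at 100–300 mm³; n = 6 per group; vehicle controls). Health was observed daily and body weight measured on indicated days. Body weight change (%) = (Wt/W0 − 1) × 100 against predosing weight, given as group mean ± SEM.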

Mus musculus [3] = assay: Toxicity in NCI-H1975 xenografted BALB/c mouse assessed as body weight loss at 10 mg/kg po, qd for 21 days; assay type: organism-based; conditions: in vivo, 504 h; procedure, shortened: as §1
[4] = biological target: Epidermal growth factor receptor (Homo sapiens, UniProt P00533); assay: Inhibition of EGFR (unknown origin) by ELISA method
Chain of Epidermal growth factor receptor (P00533 whole entry): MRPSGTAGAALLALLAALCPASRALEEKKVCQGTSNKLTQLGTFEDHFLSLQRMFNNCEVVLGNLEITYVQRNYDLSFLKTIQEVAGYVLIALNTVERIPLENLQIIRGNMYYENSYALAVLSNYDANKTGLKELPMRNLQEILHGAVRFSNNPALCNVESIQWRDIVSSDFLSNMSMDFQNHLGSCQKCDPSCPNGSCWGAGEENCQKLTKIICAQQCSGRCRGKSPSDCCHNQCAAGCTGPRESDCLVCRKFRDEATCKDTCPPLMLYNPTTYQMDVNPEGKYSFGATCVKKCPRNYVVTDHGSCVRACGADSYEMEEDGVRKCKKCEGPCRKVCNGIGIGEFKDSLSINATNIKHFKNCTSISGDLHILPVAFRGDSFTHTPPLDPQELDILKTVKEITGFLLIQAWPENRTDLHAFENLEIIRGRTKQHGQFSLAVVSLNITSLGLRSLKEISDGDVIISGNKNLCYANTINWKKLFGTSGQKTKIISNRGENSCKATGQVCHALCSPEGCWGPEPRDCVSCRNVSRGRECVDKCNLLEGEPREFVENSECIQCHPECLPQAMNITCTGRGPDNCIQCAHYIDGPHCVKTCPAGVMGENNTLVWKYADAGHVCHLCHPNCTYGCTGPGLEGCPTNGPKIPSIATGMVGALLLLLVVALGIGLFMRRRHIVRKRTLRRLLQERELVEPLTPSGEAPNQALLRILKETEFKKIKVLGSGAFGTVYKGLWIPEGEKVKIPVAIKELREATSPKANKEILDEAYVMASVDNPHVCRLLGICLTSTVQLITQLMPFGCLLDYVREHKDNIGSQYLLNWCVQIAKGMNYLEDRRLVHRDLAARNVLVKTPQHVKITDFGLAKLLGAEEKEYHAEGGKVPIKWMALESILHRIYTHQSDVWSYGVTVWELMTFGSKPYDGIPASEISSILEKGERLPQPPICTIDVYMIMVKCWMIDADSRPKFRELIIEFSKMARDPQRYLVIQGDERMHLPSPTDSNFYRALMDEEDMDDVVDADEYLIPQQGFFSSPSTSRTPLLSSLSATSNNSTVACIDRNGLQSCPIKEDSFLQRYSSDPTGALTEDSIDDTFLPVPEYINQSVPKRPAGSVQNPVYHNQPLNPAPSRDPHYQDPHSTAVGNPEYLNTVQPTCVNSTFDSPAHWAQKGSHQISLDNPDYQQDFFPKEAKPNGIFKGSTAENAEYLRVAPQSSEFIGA

[5] = Toxicity in NCI-H1975 xenografted BALB/c mouse assessed as induction of mouse mortality at 10 mg/kg po, qd for days; assay type: organism-based; conditions: in vivo
Procedure, shortened: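 Athymic mice received 2 × 10⁶ NCI-H1975 cells subcutaneously in the right flank. When tumours reached 100–300 mm³, mice were randomised into control and treatment groups (n = 6 per group), and controls got vehicle alone. Health was checked daily, and body weight and tumour size were measured on set days during treatment.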

NCI-H1975 [6] = assay: Antitumor activity against human NCI-H1975 cells xenografted in BALB/c mouse assessed as tumor growth inhibition at 10 mg/kg po, qd for 21 days; assay type: functional, organism-based
Procedure, shortened: (§2)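 Athymic mice received 2 × 10⁶ tumour cells subcutaneously in the right flank. At 100–300 mm³ they were randomised to control and treatment groups (n = 6); controls received vehicle alone. Tumour volume = length × width²/2 and RTV = Vt/V0.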

Mus musculus [7] = assay: Toxicity in NCI-H1975 xenografted BALB/c mouse assessed as body weight change at 10 mg/kg po, qd for 21 days; assay type: organism-based; conditions: in vivo, 504 h; procedure, shortened: as §1
Mus musculus [8] = assay: Toxicity in NCI-H1975 xenografted BALB/c mouse assessed as skin toxicity at 10 mg/kg po, qd for 21 days; assay type: organism-based; conditions: in vivo, 504 h; procedure, shortened: as §1
Mus musculus [9] = assay: Toxicity in NCI-H1975 xenografted BALB/c mouse assessed as induction of eye diseases at 20 mg/kg po, qd for 21 days; assay type: organism-based; conditions: in vivo, 504 h; procedure, shortened: as §1
Mus musculus [10] = assay: Toxicity in human A431 cells xenografted BALB/c mouse assessed as body weight loss at 5 and 10 mg/kg po, qd for 18 days; assay type: organism-based, A-431; conditions: in vivo, 432 h; procedure, shortened: as §1
Mus musculus [11] = assay: Toxicity in human A431 cells xenografted BALB/c mouse assessed as induction of eye diseases at 5 and 10 mg/kg po, qd for 18 days; assay type: organism-based, A-431; conditions: in vivo, 432 h; procedure, shortened: as §1
Mus musculus [12] = assay: Toxicity in human HCC827 cells xenografted BALB/c mouse assessed as induction of eye disease at 5 mg/kg po, qd for 12 days; assay type: organism-based; conditions: in vivo, 288 h; procedure, shortened: as §1
A-431 [13] = assay: Antitumor activity against human A431 cells xenografted in BALB/c mouse assessed as tumor growth inhibition at 10 mg/kg po, qd for 18 days; assay type: functional, organism-based; procedure, shortened: as §2
[14] = Clearance in Sprague-Dawley rat at 1 mg/kg, iv incubated for 24 hrs by LC/MS/MS method; assay type: ADME, organism-based; conditions: in vivo
Procedure, shortened: (§3)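 Male Sprague-Dawley rats (n = 3) dosed once at 1 mg/kg iv via tail vein, or once at 5 mg/kg by oral gavage, using the same formulation. Serial blood samples were taken over 24 h. Plasma levels were measured by LC/MS/MS (C18 column, 10 mM ammonium formate-0.1% formic acid water/methanol 10/90, ESI positive). Parameters were derived by noncompartmental analysis.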

Mus musculus [15] = assay: Toxicity in NCI-H1975 xenografted BALB/c mouse assessed as induction of eye diseases at 13 mg/kg po, qd for 21 days; assay type: organism-based; conditions: in vivo, 504 h; procedure, shortened: as §1
Mus musculus [16] = assay: Toxicity in human HCC827 cells xenografted BALB/c mouse assessed as induction of exfoliative skin disorders at 5 mg/kg po, qd for 12 days; assay type: organism-based; conditions: in vivo, 288 h; procedure, shortened: as §1
Mus musculus [17] = assay: Toxicity in human HCC827 cells xenografted BALB/c mouse assessed as body weight loss at 5 mg/kg po, qd for 12 days; assay type: organism-based; conditions: in vivo, 288 h; procedure, shortened: as §1
A-431 [18] = assay: Antitumor activity against human A431 cells xenografted in BALB/c mouse assessed as tumor growth inhibition at 5 mg/kg po, qd for 18 days; assay type: functional, organism-based; procedure, shortened: as §2
[19] = Mean residence time in Sprague-Dawley rat at 1 mg/kg, iv incubated for 24 hrs by LC/MS/MS method; assay type: ADME, organism-based; conditions: in vivo; procedure, shortened: as §3
[20] = Apparent volume of distribution in Sprague-Dawley rat at 1 mg/kg, iv incubated for 24 hrs by LC/MS/MS method; assay type: ADME, organism-based; conditions: in vivo, read-out: Vd(app); procedure, shortened: as §3
[21] = AUC (0 to infinity) in Sprague-Dawley rat at 1 mg/kg, iv by LC/MS/MS method; assay type: ADME, organism-based; parameters: dose 1 mg/kg, time infinity, route intravenous; conditions: in vivo; procedure, shortened: as §3
[22] = Elimination half-life in Sprague-Dawley rat at 1 mg/kg, iv incubated for 24 hrs by LC/MS/MS method; assay type: ADME, organism-based; conditions: in vivo, read-out: beta t1/2 (converted); procedure, shortened: as §3
HCC827 = assay: Antitumor activity against human HCC827 cells xenografted in BALB/c mouse assessed as tumor growth inhibition at 5 mg/kg po, qd for 12 days; assay type: functional, organism-based; procedure, shortened: as §2
Mus musculus [23] = assay: Toxicity in NCI-H1975 xenografted BALB/c mouse assessed as induction of exfoliative skin disorders at 13 mg/kg po, qd for 21 days; assay type: organism-based; conditions: in vivo, 504 h; procedure, shortened: as §1
[24] = Bioavailability in Sprague-Dawley rat at 1 mg/kg, iv incubated for 24 hrs by LC/MS/MS method; assay type: ADME, organism-based; conditions: in vivo; procedure, shortened: as §3
NCI-H1975 [25] = assay: Antitumor activity against human NCI-H1975 cells xenografted in BALB/c mouse assessed as tumor growth inhibition at 13 mg/kg po, qd for 21 days; assay type: functional, organism-based; procedure, shortened: as §2
Mus musculus [26] = assay: Toxicity in human A431 cells xenografted BALB/c mouse assessed as induction of exfoliative skin disorders at 5 and 10 mg/kg po, qd for 18 days; assay type: organism-based, A-431; conditions: in vivo, 432 h; procedure, shortened: as §1
[27] = AUC (0 to 24 hrs) in Sprague-Dawley rat at 1 mg/kg, iv by LC/MS/MS method; assay type: ADME, organism-based; parameters: time < 24 hr, dose 1 mg/kg, route intravenous; conditions: in vivo; procedure, shortened: as §3
Mus musculus [28] = assay: Toxicity in NCI-H1975 xenografted BALB/c mouse assessed as body weight change at 13 mg/kg po, qd for 21 days; assay type: organism-based; conditions: in vivo, 504 h; procedure, shortened: as §1
Mus musculus [29] = assay: Toxicity in NCI-H1975 xenografted BALB/c mouse assessed as induction of exfoliative skin disorders at 20 mg/kg po, qd for 21 days; assay type: organism-based; conditions: in vivo, 504 h; procedure, shortened: as §1
NCI-H1975 [30] = assay: Antitumor activity against human NCI-H1975 cells xenografted in BALB/c mouse assessed as tumor growth inhibition at 20 mg/kg po, qd for 21 days relative to control; assay type: functional; procedure, shortened: as §2
Mus musculus [31] = assay: Toxicity in NCI-H1975 xenografted BALB/c mouse assessed as body weight change at 20 mg/kg po, qd for 21 days; assay type: organism-based; conditions: in vivo, 504 h; procedure, shortened: as §1

GI50 (NCI-H1975 [1])	pIC50 [4]	clearance [14]	MRT [19]	Vd [20]	AUC(0-inf) [21]	half-life [22]	bioavailability [24]	AUC(0-t) at 24 h [27]	Compound	Activity (Mus musculus [10])	Activity (Mus musculus [11])	Activity (Mus musculus [12])	TGI (A-431 [13])	Activity (Mus musculus [16])	Activity (Mus musculus [17])	TGI (A-431 [18])	TGI (HCC827)	Activity (Mus musculus [26])	further results
18.9 nM	8.10								C#Cc1cccc(Nc2ncnc3cc(OC)c(NC(=O)/C=C/CNC4CC4)cc23)c1										TGI (NCI-H1975 [6]): Active; Activity (Mus musculus [7]): Non-toxic; Activity (Mus musculus [8]): Toxic
10.2 nM	8.19	25.7 mL/min/kg	3.88 h	3.82 L/kg	662 ng·h/mL	3.15 h	83.5%	660 ng·h/mL	O=C(/C=C/CNC1CC1)Nc1cc2c(Nc3ccc(F)c(Cl)c3)ncnc2cc1O[C@H]1CCOC1	Non-toxic	Non-toxic	Non-toxic	Active	Non-toxic	Non-toxic	inactive	Active	Non-toxic	Activity (Mus musculus [9]): Non-toxic; Activity (Mus musculus [15]): Non-toxic; Activity (Mus musculus [23]): Non-toxic; TGI (NCI-H1975 [25]): Active; Activity (Mus musculus [28]): Non-toxic; Activity (Mus musculus [29]): Non-toxic
16.1 nM	8.25	50 mL/min/kg	1.7 h	2.2 L/kg	480 ng·h/mL	2.3 h	37.9%	471 ng·h/mL	C#Cc1cccc(Nc2ncnc3cc(O[C@H]4CCOC4)c(NC(=O)/C=C/CNC4CC4)cc23)c1	Non-toxic	Non-toxic	Non-toxic	Active	Non-toxic	Non-toxic	inactive	Active	Non-toxic	TGI (NCI-H1975 [30]): Active; Activity (Mus musculus [31]): Non-toxic

Compound	GI50 (NCI-H1975 [1])	pIC50 [4]	clearance [14]	MRT [19]	Vd [20]	AUC(0-inf) [21]	half-life [22]	bioavailability [24]	AUC(0-t) at 24 h [27]	Activity (Mus musculus [10])	Activity (Mus musculus [11])	Activity (Mus musculus [12])	TGI (A-431 [13])	Activity (Mus musculus [16])	Activity (Mus musculus [17])	TGI (A-431 [18])	TGI (HCC827)	Activity (Mus musculus [26])	further results
C#Cc1cccc(Nc2ncnc3cc(OCC)c(NC(=O)/C=C/CNC4CC4)cc23)c1	16.5 nM	8.38																	Activity (Mus musculus [2]): Non-toxic; Activity (Mus musculus [3]): Toxic; mortality [5]: > 50%
